This is a sample that favours compounds with a hit; in the whole collection about 1.5% have one here.
APJ ag: activates the human apelin receptor APJ; P35414; CHO-K1 APJ PathHunter beta-arrestin, luminescence; 0% DMSO wells, 100% apelin; activation, % at 20 µM; 330,000 tested, 0.11% active;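 active = activation more than six SD over the plate average, tested at 20 µM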
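Test system: CHO-K1 APJ beta-arrestin complementation cell line | Compound: Single test compound dose, 20 µM final, 1% DMSO | Incubation: Compound 90 min 25 °C, reagent 1 h | Measured by: beta-gal luminescence | Read-out basis: APJ–arrestin association signal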
EBI2 antag: blocks human EBI2 receptor beta-arrestin signaling | EBI2 beta-arrestin recruitment, luminescence, 7a,25-OHC stimulated | P32249 | 360,000 tested, 0.81% active | inhibition, % at 5 µM | AID 651636; in the data active = inhibition above about 38%;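 also: enzyme fragment complementation signal reports receptor beta-arrestin coupling in cells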
Target sequence (P32249 whole entry, looked up, the tested form may be a part): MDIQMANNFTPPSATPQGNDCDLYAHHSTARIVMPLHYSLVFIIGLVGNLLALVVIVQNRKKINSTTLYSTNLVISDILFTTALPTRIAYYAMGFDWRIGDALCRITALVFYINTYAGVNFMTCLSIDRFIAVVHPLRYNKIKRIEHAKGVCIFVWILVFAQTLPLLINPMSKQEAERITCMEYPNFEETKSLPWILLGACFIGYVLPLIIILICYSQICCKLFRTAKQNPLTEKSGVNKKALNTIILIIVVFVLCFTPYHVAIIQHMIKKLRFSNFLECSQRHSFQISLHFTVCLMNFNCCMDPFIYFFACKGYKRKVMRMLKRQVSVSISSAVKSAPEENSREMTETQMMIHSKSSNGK
APJ antagonist: blocks the human apelin receptor APJ. P35414. CHO-K1 APJ beta-arrestin complementation, luminescence. inhibition, % at 20 µM. 330,000 tested, 0.32% active. AID 2521;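 active = inhibition above about 40% at 20 µM, limit read from the data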;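 also: cells challenged with 10 nM apelin-13 agonist together with compound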
CXCR6 block: inhibitors of human CXCR6 receptor. O00574. CHO-K1 PathHunter CXCR6 beta-arrestin, luminescence. inhibition, % at 20 µM. 360,000 tested, 0.36% active. AID 602244; in the data active = inhibition above about 34%, passing the limit was not always enough;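 also: antagonist mode with CXCL16 agonist at 10 nM final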
CCR6 antagonist: antagonists of human CCR6 receptor; P51684; CHO-K1 CCR6 PathHunter beta-arrestin, luminescence, CCL20-stimulated; inhibition, % at 20 µM; 340,000 tested, 0.49% active;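 active = compounds whose inhibition of the agonist-driven luminescence signal at 20 µM reaches about 50%, limit read from the data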;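 also: cells stimulated with CCL20 at 14 nM final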
EBI2 antag conf: confirmation of human EBI2 receptor antagonists; shares compounds with EBI2 antag; inhibition, % at 5 µM; EBI2 beta-arrestin luminescence, 7a,25-OHC antagonism; 2,400 tested, 29% active;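 active = inhibition of at least 50%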
EBI2 agonist: counter-screen for EBI2 antagonists: EBI2 agonist activity; activation, % at 5 µM; shares compounds with EBI2 antag; EBI2-expressing cells, agonist mode, luminescence, 60 min; 0% vehicle, 100% 7α,25-dihydroxycholesterol control; 2,400 tested, under 10 active;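 active = activation of at least 50%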
bGal cs: beta-galactosidase inhibition counter-screen. shares compounds with EBI2 antag. purified beta-galactosidase, luminescent Galacton Star, 15 min. inhibition, % at 5 µM. 2,400 tested, 1% active. AID 652176;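 active = replicate-average signal at least 3 plate SD below neutral wells, shown as high inhibition, flagging enzyme-inhibiting false positives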;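 also: higher means stronger loss of beta-gal luminescence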
Numbers stand for hits; i = inactive; nt = not tested or not shown.

SMILES	APJ ag	EBI2 antag	APJ antagonist	CXCR6 block	CCR6 antagonist	EBI2 antag conf	EBI2 agonist	bGal cs
COc1ccc(CNC(=O)C23CN(Cc4ccccc4)CC2C(c2ccc([N+](=O)[O-])cc2)=NO3)cc1 (stereo unspecified)	i	i	i	i	i	nt	nt	nt
Cc1ccc(C(=O)COC(=O)CCS(=O)(=O)c2ccccc2)cc1[N+](=O)[O-]	i	i	i	i	i	nt	nt	nt
CSc1ccc(NC(=O)N2CCC(C(=O)c3ccc(F)cc3)CC2)cc1	i	64	i	i	i	55	i	i
CCN(CC)S(=O)(=O)c1ccc2c(c1)nc(SCC(=O)N1CCCCCC1)n2-c1ccc(OC)cc1	i	47	i	i	i	56	i	i
CCOc1ccc(NC(=S)Nc2ccccc2C2CC2)cc1	i	60	i	i	i	i	i	i
N#Cc1c(Nc2ccccc2)c(/C=N/N=C/c2ccccc2)c[nH]c1=O	i	95.8	i	i	i	85.5	i	i
CCc1ccc(NC(=O)CSc2nnnn2-c2cccnc2)cc1	i	i	i	i	i	nt	nt	nt
COc1ccccc1N1CCN(C(=O)c2cc(-c3ccc(Cl)cc3)on2)CC1	i	58	i	i	i	i	i	i
CC(=O)c1ccc(OCC(=O)N2CCN(S(=O)(=O)c3ccc(Br)s3)CC2)cc1	i	68.8	i	i	i	i	i	i
CN1CCN(c2c(/C=N/O)c3ccccc3n2C)CC1	i	i	i	i	i	nt	nt	nt
CN(C)c1ccc(C(=O)/C=C/c2ccc(Br)cc2)cc1	i	86	i	i	i	64	i	i
C/C=C\C=C/C(=O)Nc1cccc(C2=NOC3(C2)C[C@@H](C(N)=O)N(C(=O)COc2ccc(Cl)cc2)C3)c1 (stereo partly specified)	i	i	i	i	i	nt	nt	nt
COc1ccc(CNS(=O)(=O)c2c(C(=O)N3CCCCC3)c(C)n(C)c2C)cc1	i	i	i	i	i	nt	nt	nt
COc1ccc(C(O)Cc2nccn2C)cc1 (stereo unspecified)	i	i	i	i	i	nt	nt	nt
O=C1C=C(c2ccc3ncccc3c2)C[C@@H](c2ccc3c(c2)OCO3)C1	i	66	i	i	i	i	i	i
O=C(/C=C/c1ccc(OCc2ccccc2)c(OCc2ccccc2)c1)c1cccnc1	i	46.2	i	i	i	i	i	i
Fc1ccc(Oc2nccc(-c3ccc(Cl)cc3)n2)cc1	i	i	i	i	i	nt	nt	nt
O=C1C=C(c2ccc3ncccc3c2)C[C@@H](c2ccc(F)cc2)C1	i	75	i	i	i	61	i	i
COc1ccc(-c2cc(-c3ccccc3)c(C#N)c(S(C)(=O)=O)n2)cc1	i	66	i	i	i	72	i	i
Brc1ccc(NCc2cccc3ccccc23)nc1	i	i	i	i	i	nt	nt	nt
Cc1ccc(OC(C)C(=O)N(Cc2cccs2)C2CCS(=O)(=O)C2)cc1C (stereo unspecified)	i	i	i	i	i	nt	nt	nt
CCN1C(=O)N2C[C@H]3CON(C)[C@H]3C[C@H]2c2ccccc21	nt	i	nt	i	nt	nt	nt	nt
COc1ccc(OC2CCN(C(=O)Nc3ccc(C)cc3)CC2)cc1	i	83	i	i	i	61	i	i
CC(=O)O[C@H]1C[C@@]2(C)[C@@H](C[C@@H](O)[C@H]3[C@@]4(C)CC[C@@H](O)[C@@H](C)C4CC[C@@]32C)/C1=C(\CCC=C(C)C)C(=O)O (stereo partly specified)	nt	i	nt	i	i	nt	nt	nt
COc1cc(OC)cc(C(=O)N2CCC(C(=O)c3ccc(F)cc3)CC2)c1	i	i	i	i	i	nt	nt	nt
SMILES	APJ ag	EBI2 antag	APJ antagonist	CXCR6 block	CCR6 antagonist	EBI2 antag conf	EBI2 agonist	bGal cs
Cc1cc(N2CCN(Cc3ccccc3)CC2)n2nc(C)c(-c3ccccc3)c2n1	i	46.9	i	i	i	i	i	i
COc1cc(NS(=O)(=O)c2ccc(NC(=O)/C(=C\c3ccccc3OC)NC(=O)c3ccccc3)cc2)nc(OC)n1	i	i	i	i	i	nt	nt	nt
COc1cc(NS(=O)(=O)c2ccc(NC(C)=O)cc2)nc(OC)n1	i	i	i	i	i	nt	nt	nt
CCOc1cc(/C=N/O)ccc1OCc1ccc([N+](=O)[O-])cc1	i	i	i	i	i	nt	nt	nt
Brc1ccc(OCc2nnc(SCC3CCCCC3)o2)cc1	i	69	i	i	i	i	i	i
C(=C\c1nc(N2CCCC2)c2ccccc2n1)/c1ccccc1	i	41	i	i	i	59	i	i
CCOC(=O)CC1(CC)Oc2ccccc2N1S(=O)(=O)c1ccc(C)cc1 (stereo unspecified)	nt	i	nt	nt	nt	nt	nt	nt
N#Cc1ccc(-c2ccc(F)cc2)nc1SCC(=O)Nc1sc2c(c1C#N)CCC2	i	53	i	i	i	i	i	i
Cc1cccc(C(C)C)c1NC(=O)C(C)OC(=O)Cn1cnc2c1c(=O)n(C)c(=O)n2C (stereo unspecified)	i	i	i	i	i	nt	nt	nt
COc1cc(/C=C/C(=O)N2CCN(Cc3ccccc3)CC2)cc(OC)c1OC	i	61	i	i	i	i	i	i
COc1ccc(-c2nc(C)ncc2-c2ccc(Cl)cc2)c(O)c1	i	54.0	i	i	i	i	i	i
N#Cc1cc(-c2ccccc2)nc(NN)n1	i	i	i	i	i	nt	nt	nt
CCN(C(=O)CN1C(=O)NC(c2ccccc2)(c2ccc(C)c(C)c2)C1=O)C1CCCCC1 (stereo unspecified)	i	i	i	i	i	nt	nt	nt
Cc1ccc(S(=O)(=O)N2CCN(C(=O)CCc3c[nH]c4ccccc34)CC2)c(C)c1	i	47.0	i	i	i	i	i	i
CCCCC(Sc1nc(C)c(Cc2ccccc2)c(=O)[nH]1)C(=O)O (stereo unspecified)	i	i	i	i	i	nt	nt	nt
O=C(c1ccco1)N1CCN(c2nc(C(F)(F)F)nc3c2nnn3Cc2ccccc2)CC1	i	48	i	i	i	i	i	i
COc1cc2cc(C(=O)N3CCC(Cc4ccccc4)CC3)[nH]c2cc1OC	i	i	i	i	i	nt	nt	nt
COc1cc2nc(CN3CCC(Cc4ccccc4)CC3)[nH]c(=O)c2cc1OC	i	46	i	i	i	i	i	i
Cc1ccc(NC(=S)Nc2cccc3ccccc23)cc1	i	i	i	i	i	nt	nt	nt
CN(CC(=O)NCCc1ccc(S(N)(=O)=O)cc1)S(=O)(=O)c1ccc(Br)s1	i	i	i	i	i	nt	nt	nt
O=C(COc1ccccc1)Nc1ccc2c(c1)C(=O)N(CC1CCCO1)C2=O (stereo unspecified)	i	45	i	i	i	i	i	i
COc1ccc(OC)c2sc(N3CCN(C(=O)c4ccc5ncsc5c4)CC3)nc12	i	54	i	i	i	i	i	i
O=C(Nc1cccc(C(F)(F)F)c1)c1csc([C@@H]2O[C@H](CO)[C@@H](O)[C@H]2O)n1	nt	i	nt	i	nt	nt	nt	nt
